Measurements: ChEMBL document CHEMBL1124564, “Ester derivatives of 2,6-bis(1-pyrrolidinylmethyl)-4-benzamidophenol as short-acting antiarrhythmic agents. 1” (J Med Chem, 1989)
Converted amounts (≈) assume the structure as drawn.

Assays:
[1] = Distribution coefficient of compound was determined in octanol-water system; format: physicochemical
Cavia porcellus = organism: Cavia porcellus; assay: Inhibition of acetylstrophantidin induced arrhythmia in guinea pig isolated right atria.; format: functional; conditions: read-out: ED50 (the source's name)
In short: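 Isolated atrium in prewarmed 37 °C Krebs on an isometric force transducer, tension about 500 mg, equilibrated 1 h. Arrhythmogen (ethanolic stock) added at 5.0 μg/mL, raised to 7.5 μg/mL after 30 min if no arrhythmia. After 45 min, compound given in incremental doses every 20 min. ED is the cumulative dose restoring sinus rhythm for at least 3 min.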

[2] = Biological half-life was evaluated in whole human blood; format: ADME, organism-based
In short: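 Fresh heparinized blood from male volunteers and compound in saline preincubated separately 5 min at 37 °C, then mixed 1:1 (final 25 μg/mL) and shaken at 37 °C for 0, 1, 2.5, 5.0, 10, 20, 30 and 60 min. Stopped with acetonitrile, proteins spun down, supernatant assayed by HPLC on phenyl column. Half-life is the time to 50% loss of compound.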

Canis familiaris = organism: Canis familiaris; assay: Inhibition of ouabain induced arrhythmia in the dog.; format: functional, Canis lupus familiaris
In short: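 Adult male mongrel dogs (10–17 kg) under pentobarbital (30 mg/kg iv), intubated, spontaneous breathing, lead II ECG. Ouabain iv bolus: 40 μg/kg, then 20 μg/kg at 30 min, then 5–10 μg/kg every 15 min until stable ventricular arrhythmia (>95% ectopic complexes) lasted 15 min. Compound infused iv at 0.5 mg/kg per min until sinus rhythm held ≥10 min.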

SMILES | Distribution coefficient [1] | EC50 (Cavia porcellus) | half-life [2] | Active dose (Canis familiaris)
CC(C)OC(=O)CCc1cc(CN2CCCC2)c(O)c(CN2CCCC2)c1 | 0.62 | 4 µg/mL (≈ 10.7 µM) |  | 
CCCCOC(=O)CCCc1cc(CN2CCCC2)c(O)c(CN2CCCC2)c1 | 12.8 | 0.33 µg/mL (≈ 0.82 µM) | 0.77 min | 
CCCCOC(=O)CCc1cc(CN2CCCC2)c(O)c(CN2CCCC2)c1 | 2 | 2.5 µg/mL (≈ 6.43 µM) | 22.1 min | 11 mg/kg
CC(C)OC(=O)c1cc(CN2CCCC2)c(O)c(CN2CCCC2)c1 | 0.37 | 11.4 µg/mL (≈ 32.9 µM) |  | 
O=C(NCC1CCCCN1)c1cc(OCC(F)(F)F)ccc1OCC(F)(F)F (configuration not stated) [FLECAINIDE] | 13.71 | 6 µg/mL (≈ 14.5 µM) |  | 2.3 mg/kg
CCOC(=O)/C=C/c1ccc(NC(=O)c2cc(CN3CCCC3)c(O)c(CN3CCCC3)c2)cc1 |  |  |  | 17.5 mg/kg
CC(C)COC(=O)c1cc(CN2CCCC2)c(O)c(CN2CCCC2)c1 | 1.47 | 2.3 µg/mL (≈ 6.38 µM) |  | 
CCOC(=O)CCc1ccc(NC(=O)c2cc(CN3CCCC3)c(O)c(CN3CCCC3)c2)cc1 |  |  |  | 10.9 mg/kg
CC(C)COC(=O)Cc1cc(CN2CCCC2)c(O)c(CN2CCCC2)c1 | 1.25 | 5 µg/mL (≈ 13.4 µM) | 8.7 min | 11.8 mg/kg
CC(C)COC(=O)CCCc1cc(CN2CCCC2)c(O)c(CN2CCCC2)c1 | 7.24 | 2 µg/mL (≈ 4.97 µM) | 1.96 min | 
O=C(O)Cc1cc(CN2CCCC2)c(O)c(CN2CCCC2)c1 |  | > 200 µg/mL |  | 
CCCOC(=O)Cc1cc(CN2CCCC2)c(O)c(CN2CCCC2)c1 | 0.43 | 10.3 µg/mL (≈ 28.6 µM) | 18.5 min | 8.8 mg/kg
CC(C)OC(=O)Cc1cc(CN2CCCC2)c(O)c(CN2CCCC2)c1 | 0.39 | 1 µg/mL (≈ 2.77 µM) |  | 
O=C(Nc1ccccc1)c1cc(CN2CCCC2)c(O)c(CN2CCCC2)c1 | 0.42 | 11 µg/mL (≈ 29 µM) |  | 2.5 mg/kg
CCC(C)OC(=O)c1cc(CN2CCCC2)c(O)c(CN2CCCC2)c1 (configuration not stated) | 1.12 | 6.7 µg/mL (≈ 18.6 µM) |  | 6.8 mg/kg
CCN(CC)CC(=O)Nc1c(C)cccc1C [LIDOCAINE] | 19.19 | 6 µg/mL (≈ 25.6 µM) |  | 10.1 mg/kg
CCCOC(=O)CCc1cc(CN2CCCC2)c(O)c(CN2CCCC2)c1 | 0.78 | 7 µg/mL (≈ 18.7 µM) | 36.1 min | 3 mg/kg
O=C(O)CCc1cc(CN2CCCC2)c(O)c(CN2CCCC2)c1 |  | > 1000 µg/mL |  | 
CCOC(=O)Cc1cc(CN2CCCC2)c(O)c(CN2CCCC2)c1 | 0.18 | 17.2 µg/mL (≈ 49.6 µM) |  | >7.5 mg/kg
CCOC(=O)c1ccc(NC(=O)c2cc(CN3CCCC3)c(O)c(CN3CCCC3)c2)cc1 |  |  |  | 19 mg/kg
CC(C)COC(=O)CCc1cc(CN2CCCC2)c(O)c(CN2CCCC2)c1 | 1.54 | 14 µg/mL (≈ 36 µM) | 25.9 min | 5 mg/kg
CCCCOC(=O)Cc1cc(CN2CCCC2)c(O)c(CN2CCCC2)c1 | 1.5 | 13.3 µg/mL (≈ 35.5 µM) | 9.5 min | 7.3 mg/kg
CCOC(=O)c1ccccc1NC(=O)c1cc(CN2CCCC2)c(O)c(CN2CCCC2)c1 |  |  |  | 1.75 mg/kg
CCCOC(=O)CCCc1cc(CN2CCCC2)c(O)c(CN2CCCC2)c1 |  |  | 2.1 min | 
O=C(O)c1cc(CN2CCCC2)c(O)c(CN2CCCC2)c1 |  | > 30 µg/mL |  | >60 mg/kg
